# Hits are enriched below; roughly 2.3% of the tested compounds scored in any of these assays.
# Rpn11 inh – Rpn11 (human) deubiquitinase inhibition. 360,000 tested, 0.59% active. human 26S proteasome, Ub4-pepOG fluorescence polarization; 20S core pre-blocked with epoxomicin. calls only at 20 µM;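 active = inhibition at 20 µM, scaled to each plate's controls, above about 33%, limit read from the data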
# TPT1 inh – blocks Candida albicans tRNA 2'-phosphotransferase. recombinant caTPT1, FP RNA substrate dephosphorylation. inhibition, % at 5 µM. 300,000 tested, 0.81% active. AID 1962;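 active = inhibition above the mean of all tested compounds plus 3 SD, set per screening campaign, cut at about 24% in these data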;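 also: plate controls were DMSO alone for no effect and ferristatin control at 100 nM for full effect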
# CRFR2-BP antag – antagonists of CRF-binding protein/CRF-R2 receptor complex; HEK293 CRF-R2/CRF-BP, CRF-induced calcium fluorescence; inhibition, % at 11.8 µM; 350,000 tested, 0.59% active; AID 588475;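 active = inhibition of the ligand-induced calcium signal above about 50% at the single tested concentration, limit read from the data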
# HNF4A DNA FP – change in binding of human HNF4 alpha to DNA. P41235. HNF4a-FITC DNA binding, fluorescence polarization, 1 h. activity change, % at 10 µM. 360,000 tested, 0.3% active. AID 1224865; in the data active = activity change above about 30%, passing the limit was not always enough
# CRFBP-R2 agonist – CRF-BP/CRF-R2 complex agonism; 350,000 tested, 0.46% active; activation, % at 13.2 µM; HEK293 CRF-R2/CRF-BP, calcium dye fluorescence (FLIPR); percent of saturating CRF peptide response; AID 588473;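 active = activation of at least 50%, plus an integration ratio under a set limit after plate pattern correction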;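 also: plate controls were neutral control wells without compound for no effect and CRF at EC100 for full effect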
# CSN deneddyl inh – blocks human CSN-mediated cullin deneddylation; Purified CSN, SCF-Nedd8-OG deneddylation, fluorescence polarization; inhibition, % at 12.5 µM; 360,000 tested, 0.38% active; AID 651999;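 active = pattern-corrected inhibition above about 35%, with an unprinted fluorescence ratio check between 0.5 and 1.5, limit read from the data, passing the limit was not always enough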;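 also: 0% = enzyme with substrate and 100% = substrate without enzyme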
#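 assay system = purified human Csn5 enzyme expressed in HEK293T cells | amount = 0.24 nM enzyme | buffer or medium = Tris/NaCl/DTT buffer, pH 7.5 | reagent = 10 nM SCFSkp2-Nedd8OG | compound = one concentration, 12.5 µM, 0.25% DMSO | times = 90 min reaction at room temperature | signal = FP | read-out basis = % inhibition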
# Rpn11 confirm – Rpn11 inhibition confirmation, single concentration. shares compounds with Rpn11 inh. purified human 26S proteasome, Ub4-pepOG fluorescence polarization; proteasome pretreated with epoxomicin. inhibition, % at 20 µM. 1,900 tested, 29% active. AID 602318
# MMP-2 counter – blocks human MMP-2, flagging nonselective RPN11 hits | shares compounds with Rpn11 inh | recombinant MMP-2, FRET peptide cleavage fluorescence | inhibition, % at 20 µM | 1,900 tested, 4% active | AID 602330;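 also: human MMP-2 activated beforehand with APMA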
# Target sequence (P08253 whole entry, looked up): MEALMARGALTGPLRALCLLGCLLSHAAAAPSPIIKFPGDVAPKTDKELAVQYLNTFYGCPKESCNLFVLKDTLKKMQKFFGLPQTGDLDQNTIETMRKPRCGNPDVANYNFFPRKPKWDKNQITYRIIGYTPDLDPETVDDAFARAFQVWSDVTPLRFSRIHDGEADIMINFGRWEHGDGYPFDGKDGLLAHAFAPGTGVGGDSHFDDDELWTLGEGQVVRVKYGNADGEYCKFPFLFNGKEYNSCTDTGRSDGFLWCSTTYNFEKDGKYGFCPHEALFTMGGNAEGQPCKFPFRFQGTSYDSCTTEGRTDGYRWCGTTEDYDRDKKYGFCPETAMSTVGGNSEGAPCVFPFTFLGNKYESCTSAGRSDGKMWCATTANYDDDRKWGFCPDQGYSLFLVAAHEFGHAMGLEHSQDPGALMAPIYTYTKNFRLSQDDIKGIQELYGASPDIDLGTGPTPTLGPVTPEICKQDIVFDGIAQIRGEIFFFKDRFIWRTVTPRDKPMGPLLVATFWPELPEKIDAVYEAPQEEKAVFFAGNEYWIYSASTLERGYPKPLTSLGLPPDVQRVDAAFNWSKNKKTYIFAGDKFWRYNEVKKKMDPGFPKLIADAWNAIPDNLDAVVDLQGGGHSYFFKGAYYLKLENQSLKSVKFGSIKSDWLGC
# Thrombin inh – counter-screen for RPN11 inhibitors: inhibition of bovine thrombin | shares compounds with Rpn11 inh | bovine thrombin cleavage of Ub4-pepOG, fluorescence polarization | inhibition, % at 20 µM | 1,900 tested, 13% active | AID 602333;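 active = mean inhibition at least 40% at 20 µM, or signal 3 deviations below plate average, so some actives read negative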;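 also: plate controls were thrombin with DMSO for no effect and buffer wells lacking thrombin for full effect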
# An asterisk follows results filed as active; i = inactive; nt = not tested or not shown; + = active, no number. Rule as the data show it, unless noted: active = inhibition above about 40%; inactive = the rest.
SMILES,Rpn11 inh,TPT1 inh,CRFR2-BP antag,HNF4A DNA FP,CRFBP-R2 agonist,CSN deneddyl inh,Rpn11 confirm,MMP-2 counter,Thrombin inh
O=C(CCN1CCc2ccccc2C(c2ccccc2)C1)c1ccc2c(c1)OCCO2 (stereo unspecified),+,-5,10,-1,7,3,-13,-29,-12
O=C(Cc1ccccc1)Nc1ccc2c(c1)OC1(CCCC1)O2,i,nt,9,-3,-1,3,nt,nt,nt
COc1ccc(NC(=O)c2c(-c3ccccc3)noc2C)c(OC)c1,i,-3,-10,1,-1,-2,nt,nt,nt
COc1cc(/C=C2/SC(=S)N(CC(=O)Nc3nc4ccccc4s3)C2=O)cc(OC)c1OC,+,17,16,12,-1,11,52*,16,28
Cc1ccsc1/C=C/c1ccc2ccccc2n1,+,20,18,23,-3,12,53*,-21,21
COc1ccccc1NC(=O)C1=C(C)Nc2ncnn2C1c1cccs1 (stereo unspecified),+,4,24,1,-2,4,-11,-6,-12
COc1ccc(C(CNC(=O)Cn2[nH]c(=O)c3ccccc3c2=O)N2CCCC2)cc1 (stereo unspecified),i,0,-12,1,0,-2,nt,nt,nt
COc1ccc(-c2onc3ccc(Br)cc23)cc1,i,-40,-26,-58,15,-41,nt,nt,nt
CCN(C[C@H]1N[C@@](CC)(C(=O)OC)[C@H]2C(=O)N(C)C(=O)[C@@H]12)C(=O)Nc1ccc(Cl)cc1,i,nt,-3,-1,-1,6,nt,nt,nt
COc1ccc(/C=C2\Sc3ccc(C(=O)NCCN4CCCCCC4)cc3N(C)C2=O)cc1,+,-2,18,21,-1,8,40,-82,31
COc1ccc(-c2nc(NC(=O)Cn3ccc(C(F)(F)F)n3)sc2C)cc1,i,-3,-6,2,-1,4,nt,nt,nt
CCCCC(=O)N(CCC)CCC,i,nt,-7,0,0,1,nt,nt,nt
O=C(NCc1ccc(Cl)nc1)c1ccc2sc([C@@H]3O[C@H](CO)[C@H](O)[C@H](O)[C@H]3O)nc2c1,i,nt,nt,-2,nt,5,nt,nt,nt
Nc1cccc2[nH]c(C(F)(F)F)nc12,+,3,7,5,0,16,23,-5,-18
Cc1ccc2nc(NCCCO)[nH]c2c1,+,-3,-1,-5,-3,-1,-11,-35,-19
CCOC(=O)Cc1csc(NC(=O)c2sc3nc4c(C)cc(C)cc4cc3c2N)n1,+,12,-49,40*,28,4,24,-17,-2
CCCCCCCCCC[N+](C)(C)CC/C=C1/c2ccccc2Sc2ccc(Cl)cc21,+,0,-50,10,9,9,38,-2,1
Cc1ccc(C(=O)NCCCNc2ccc(C(F)(F)F)cc2[N+](=O)[O-])cc1,+,8,6,12,0,3,16,10,5
Cc1ccc2nc(NC(=O)c3ccc(S(=O)(=O)N4CCCc5ccccc54)cc3)sc2c1,+,-6,2,-2,2,-4,-15,-34,-14
COc1ccc(N2CCN(C(=O)c3ccc4c(c3)NC(=O)C(CSCc3ccccc3F)N4)CC2)cc1 (stereo unspecified),+,nt,14,34,2,2,31,30,22
CC1N(O)C(c2ccc(Cl)cc2Cl)N(O)C1(C)C (stereo unspecified),i,-3,8,0,0,-1,nt,nt,nt
O=C(NCCCN1CCCCCC1)c1ccc(CS(=O)(=O)Cc2ccccc2F)o1,+,nt,-1,128,0,97*,75*,-436,3
O=c1cc(N2CCc3ccccc3C2)[nH]c(=O)n1Cc1ccc(F)cc1,+,-1,-6,2,-1,5,-2,-26,-13
CCc1c(C2(O)CCCCC2)[nH]c2c(C(=O)OC)cc(Cl)cc12,i,-4,-18,3,1,-3,nt,nt,nt
CC(/C=C1\SC(=S)N(NS(=O)(=O)c2ccc(C)cc2)C1=O)=C\c1ccccc1,i,0,-9,-17,-2,11,nt,nt,nt
SMILES,Rpn11 inh,TPT1 inh,CRFR2-BP antag,HNF4A DNA FP,CRFBP-R2 agonist,CSN deneddyl inh,Rpn11 confirm,MMP-2 counter,Thrombin inh
Nc1c(-c2ccccc2)c(CSc2nc3ccccc3[nH]2)nn1-c1ccc(Cl)cc1,i,-1,20,0,-2,-2,nt,nt,nt
CCOc1ccc(S(=O)(=O)N2CCNC(=O)C2)cc1,i,nt,8,0,-2,3,nt,nt,nt
CC(C)C(=O)Nc1ccc(NC(=O)c2cc3ccccc3o2)cc1,+,-4,-3,16,0,-2,-3,-19,-1
O=C(Cn1cnc2c(nnn2-c2ccccc2)c1=O)NCc1ccc(F)cc1,+,0,-12,20,-2,13,61*,46*,-8
O=C(N/N=C/C=C/c1ccccc1)c1cc2c(ccc3ccccc32)o1,+,-4,18,2,5,42*,-10,2,-28
COc1cccc(C2C(C#N)=C(N)Oc3cc(C)n(Cc4ccco4)c(=O)c32)c1 (stereo unspecified),i,4,-22,2,-3,23,nt,nt,nt
CCOC(=O)Nc1cccc2c1-c1ccc([N+](=O)[O-])cc1C2=O,i,nt,4,7,5,6,nt,nt,nt
COc1ccccc1NC(=O)Nc1ccc2[nH]c(=O)[nH]c2c1,i,4,-6,3,3,4,nt,nt,nt
Oc1cc(Br)ccc1C=Nc1ccc(N2CCCCC2)cc1,+,0,0,37*,1,-2,25,-26,9
COCCCn1c(=O)/c(=C\c2ccccc2OC(F)F)s/c1=C(/C#N)C(=O)NCCOC,nt,2,14,11,-1,21,nt,nt,nt
CCOC(=O)C1=C(C)N=c2s/c(=C\c3ccc(O)c([N+](=O)[O-])c3)c(=O)n2C1c1ccccc1OC (stereo unspecified),+,20,30,4,-1,14,24,-21,-4
CCSc1nc2sc3c(c2c(=O)n1-c1ccccc1)CCN(C)C3,+,8,3,10,-1,6,7,-12,14
O=S(=O)(NC1CCCCC1N1CCN(c2cccc(Cl)c2)CC1)c1ccccc1 (stereo unspecified),i,-1,-26,4,9,-4,nt,nt,nt
